The results in this text go back to PubChem BioAssay AID624467 (The Scripps Research Institute Molecular Screening Center, 2012).

Among all 360,000 compounds or so, about 3,600 (1%) were called active. Many of the other results were omitted from the sample, so actives are more common in it than they were. Values without a mark were called inactive.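 How the source made its calls: active means activation above the mean activation of all test compounds in the run plus 3 SD (cut at about 38% in these data); inactive means the rest.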

Trace amine-associated receptor 1 (Homo sapiens), sequence (Q96RJ0 whole entry, looked up): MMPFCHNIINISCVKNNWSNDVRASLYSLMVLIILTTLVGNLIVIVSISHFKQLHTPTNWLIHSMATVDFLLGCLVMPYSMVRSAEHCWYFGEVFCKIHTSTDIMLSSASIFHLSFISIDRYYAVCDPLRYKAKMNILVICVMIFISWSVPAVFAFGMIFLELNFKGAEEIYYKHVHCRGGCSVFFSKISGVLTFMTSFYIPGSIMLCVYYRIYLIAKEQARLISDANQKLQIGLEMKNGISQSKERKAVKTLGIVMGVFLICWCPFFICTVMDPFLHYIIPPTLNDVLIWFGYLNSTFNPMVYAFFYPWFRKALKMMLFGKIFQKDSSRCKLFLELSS

This assay deals with Trace amine-associated receptor 1 (Homo sapiens) (UniProt Q96RJ0). The experiment in a line: activators of TAAR1 calcium mobilization – Fluo-8 calcium fluorescence, CHO RD-HGA16 cells, primary screen (AID 624467). Particulars: CHO RD-HGA16 TAAR1, Fluo-8 calcium fluorescence; at 3 µM; hits give high values; vehicle wells 0%, saturating PEA agonist 100%. The procedure, abridged:
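Assay system – CHO-derived RD-HGA16 cells with stable Gα16 and human TAAR1 · Compound dosing – one-point dosing at 3 µM (nominal) · Incubation – 17-24 h seeding, 75 min 37 °C dye, 30 min RT · Measured by – kinetic Fluo-8 calcium fluorescence · Control set – DMSO vehicle as 0%, PEA at EC100 as 100% · Repeats – single well for each compound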
In the case of `COCCCN(C(=O)CSCc1ccc(C)cc1)c1c(N)n(Cc2ccccc2)c(=O)[nH]c1=O`, the activation was 0.76%.

Regarding `O=S1(=O)c2ccc(Br)cc2-n2nncc2CN1Cc1cccc(Cl)c1`, the activation is 1.66%.

Turning to `Cc1ccc(C2(C)NC(=O)N(CC(=O)N3CC(=O)Nc4ccccc43)C2=O)cc1` (stereo not given), the activation was 1.06%.

`CCC(Sc1nncn1C)C(=O)Nc1nnc(-c2ccc(Cl)cc2)s1` (stereo not given): the activation is 0.73%.

As for `COC(=O)[C@]12C[C@H](CC(=O)NCCCCc3ccccc3)C(=O)N(Cc3ccc4c(c3)OCO4)C1=C[C@H](C(C)(C)C)O[C@@H]2C`, the activation was 5.91%.

On to `CCOc1ccc(C(=O)Nc2nccs2)cc1[N+](=O)[O-]`, for which the activation was 5.29%.

Consider `NS(=O)(=O)c1ccc(CCNC(=O)NC2CCCCC2)cc1`, for which the activation is 1.51%.

For the compound `O=C(NS(=O)(=O)c1cccs1)[C@H]1O[C@@H](n2ccc(=O)[nH]c2=O)[C@H](O)[C@@H]1O`, the activation was 0.38%.

Regarding `O=C(CSCc1ccc(Br)cc1)Nc1ccc(S(=O)(=O)N2CCCCCC2)cc1`, the activation was 23.4%.

Take `Cc1cc(O)ccc1-c1cc(C(=O)NCc2cc(C(F)(F)F)cc(C(F)(F)F)c2)[nH]n1`: the activation was 39.9% (active).

In the case of `CCOC(=O)Cc1csc(NC(=O)Nc2ccccc2)n1`, the activation is 51.5% (active).

In the case of `CC(C)(C)n1ncc2c(=O)n(Cc3c(Cl)cccc3Br)cnc21`, the activation was 38.2% (active).

Turning to `S=C(Nc1ccc(Br)cc1)NC1CCN(Cc2ccccc2)CC1`, the activation was 63% (active).

Regarding `NC(CSC(c1ccccc1)(c1ccccc1)c1ccc(-c2ccccc2)cc1)C(=O)O` (stereo not given), the activation was 3.19%.

Take `CCN(CCN(C)C)C(=O)c1ccc2nc(C)c(N(C)C(=O)CCc3ccccc3)n2c1`: the activation is 1.46%.

For the compound `c1ccc2c(c1)OCC(CNc1ncnc3nc[nH]c13)O2` (stereo not given), the activation was 225% (active).

In the case of `COc1ccc(NC(=O)C2C3CCC(O3)C2C(=O)O)cc1OC` (stereo not given), the activation is 2.71%.

With `COc1ccc(CNC(=O)c2ccc(-c3cccnc3)c3ccoc23)cc1OC`, the activation was 19.1%.

For the compound `O=C(Nc1ccccc1)Nc1nnc(COc2ccccc2F)s1`, the activation was 49.8% (active).

For `O=C(Cn1nnc(-c2ccccc2)n1)N/N=C/c1ccc(-c2ccc(Cl)cc2)o1`, the activation was -0.07%.

Consider `Cc1nn2c3cc(N4CCOCC4)ccc3nc2c2ccccc12`, for which the activation is 2.7%.

For `Cc1ccc(NC(=O)c2cnc(SCC(=O)NCC3CCCO3)n(C)c2=O)cc1` (stereo not given), the activation was 1.71%.

Turning to `CCCCOc1ccc(CON(C(C)=O)C(C)=O)cc1Cl`, the activation was -2.24%.

With `CCCCNC(=S)N/N=C1\CCCCc2ccccc21`, the activation is -2.14%.

On to `O=C1C=C(c2ccc(Cl)cc2)C(=O)N1Nc1ccccc1`, for which the activation was 58.9% (active).

In the case of `CC(=O)C(CC(=O)N1CCCC1)C(=O)Nc1ccc(Cl)cc1` (stereo not given), the activation was 7.47%.

On to `O=C(CO/N=C/c1ccccc1O)NNC(=O)c1ccccc1Cl`, for which the activation is 8.86%.

Turning to `NC(c1csc(NC(=O)Nc2ccccc2Oc2ccccc2)n1)c1ccccc1Cl` (stereo not given), the activation is 13.7%.

As for `COc1cc(NS(=O)(=O)c2ccc(NC(=S)NC(=O)c3ccccc3)cc2)nc(OC)n1`, the activation is -5.7%.

`Cc1c(CNCCc2ccccc2)c(C(=O)O)c(C)n1-c1ccccc1`: the activation was 78.1% (active).

Regarding `CCOC(=O)N(Cc1ccccc1)C1CC1`, the activation is 3.18%.

In the case of `NC(=O)C1CCN(C(=O)c2cn(-c3ccccc3)nc2-c2cccnc2)CC1`, the activation was 1.55%.

Consider `CC(Oc1ccc2ccccc2c1)C(=O)NNC(=S)NC(=O)c1ccco1` (stereo not given), for which the activation is 98.9% (active).

Regarding `CC1CCN(C(=O)c2ncn3c2C(=O)N[C@@H](C)C3)CC1`, the activation is 0.53%.

`CCc1ccc(N2CC(O)=C(c3nc4ccccc4c(=O)[nH]3)C2=N)cc1`: the activation was 7.2%.

For the compound `COc1ccc(Cn2c(-c3ccc(Cl)cc3)c[n+]3ccccc23)cc1`, the activation was 12.9%.

Regarding `O=C(NCCc1ccc(F)cc1)c1n[nH]c2ccccc12`, the activation was 1.79%.

With `COC(=O)C1=C(C)N(Cc2ccccc2C(F)(F)F)C(=NCc2ccc(C(F)(F)F)cc2)NC1c1ccc(F)cc1` (stereo not given), the activation was 0.73%.

With `COc1ccc2c(c1)OC(O)(C(F)(F)C(F)F)CC2=O` (stereo not given), the activation is 56.3% (active).

Turning to `O=C(Nc1nnc(COc2ccccc2)s1)Nc1ccccc1F`, the activation was -0.19%.

On to `O=C(COC(=O)c1cccc(Cl)c1)NC(=O)NCc1ccccc1`, for which the activation is 2.7%.

Take `CC(=O)Oc1ccc(Cn2c(C)c(C(=O)NCc3ccc(C#N)cc3)sc2=O)cc1`: the activation was 140% (active).

For `CC(C)N(Cc1ccccc1)C(=O)COC(=O)c1ccccc1SCC(=O)N1CCCC1`, the activation was 15.6%.

For the compound `O=C(NCCN1CCOCC1)/C(=C/c1ccc(F)cc1)NC(=O)c1ccccc1`, the activation is -2.27%.

`COc1ccccc1-c1c(C#N)c(N)nc2c1CCC2`: the activation is -0.25%.

With `CCCCSc1nc2c(c(=O)n1CC)SC(C)C2` (stereo not given), the activation is 10%.

Take `O=C(O)CC(SCC(=O)Nc1ccc(Br)cc1)C(=O)O` (stereo not given): the activation was 5.77%.

For `O=C(c1cc(-c2cccc(O)c2)on1)N1CCc2ccccc2C1`, the activation was 31.8%.

With `CC1CCN(C(=O)c2cccc(S(=O)(=O)N3CCCc4ccccc43)c2)CC1`, the activation is 2.06%.

In the case of `COc1ccc(OC)c(NC(=O)CSc2nc3cccnc3n2C)c1`, the activation is 1.87%.

For the compound `O=C(CSc1nc(-c2ccco2)cc(C(F)(F)F)n1)N1CCc2ccccc2C1`, the activation is 19.4%.

As to `COCCCNC(=O)C[C@H]1C[C@@]2(C(=O)OC)C(=C[C@H](C(C)(C)C)O[C@@H]2C)N(Cc2ccc3c(c2)OCO3)C1=O`, the activation is 0.46%.

As to `COc1cc(OC)c(-n2cc(-c3ccc(Cl)cc3)[nH]c2=O)cc1Cl`, the activation was 135% (active).

With `C=CCN1C(=O)N(Cc2ccccc2)c2ccccc2S1(=O)=O`, the activation is 0.49%.

On to `N#CC1(NC(=O)COC(=O)CCN=C2NS(=O)(=O)c3ccccc32)CCCCC1`, for which the activation is 1.14%.

Consider `Cc1ccc(N2C(=O)C(NC(=O)c3c(F)cccc3F)(C(F)(F)F)C3=C2CC(C)(C)CC3=O)cc1` (stereo not given), for which the activation was 0.87%.

Turning to `CCCCCc1c(-c2cccc(Br)c2)ncn1CCc1ccccc1OC`, the activation is 50.1% (active).

In the case of `COC(=O)C1=C(C)NC(=S)NC1c1ccc(OC)cc1` (stereo not given), the activation is 1.73%.

On to `COc1ccc(-c2nc3n(c(=O)c2C#N)CCS3)c(OC)c1`, for which the activation was 1.68%.

In the case of `Cc1cc(NCCc2c[nH]c3ccccc23)ccc1Oc1cccnc1`, the activation was -0.68%.

For the compound `COc1ccc(C(=O)CN2C(=O)NC(C)(c3ccc(C)cc3)C2=O)cc1OC` (stereo not given), the activation was 59.9% (active).

For `COc1cccc(CNc2nc(NCc3cccs3)nc3ccsc23)c1`, the activation is 39% (active).

With `Cc1cc(C)n(CCNS(=O)(=O)c2ccc(Cl)cc2)n1`, the activation was 2.21%.

For the compound `O=[N+]([O-])c1ccccc1OCCCCN1CCCCC1`, the activation was 7.82%.

In the case of `S=C(Nc1ccc(Br)cc1Cl)NC1CCN(Cc2ccccc2)CC1`, the activation was 18%.

As to `C=CCNC(=O)COc1coc(CN2CCN(Cc3ccccc3)CC2)cc1=O`, the activation is 2.55%.

For `O=C(NNC(=S)Nc1ccc(Br)cc1Cl)c1ccco1`, the activation is 3.5%.

Regarding `CCOc1ccccc1C(=O)N1CCC[C@@H]1C(=O)N1CCC[C@H]1C(=O)NCc1ccccc1`, the activation was -0.21%.

Regarding `O=C1CCN(C(=O)Nc2ccccc2)N1`, the activation was 3.7%.

As for `CN1C(=O)C2CC(O)C(SC3CC4C(=O)N(C)C(=O)C4CC3O)CC2C1=O` (stereo not given), the activation was -0.78%.

As to `OC(CNCCc1ccc(Cl)cc1Cl)COc1ccccc1` (stereo not given), the activation is 86% (active).

For `COc1cccc(CNC(=O)[C@H]2CCCN2C(=O)[C@H]2CCCN2C(=O)C2CCCCC2)c1`, the activation is 2.02%.

As to `Cc1ccc(S(=O)(=O)N2CCN(C(=O)CN3C(=O)NC(C)(c4ccc(Cl)cc4)C3=O)CC2)c(C)c1` (stereo not given), the activation is 9.36%.

`CC1CCN(c2c(NCc3ccc(C(=O)NCc4ccccc4)cc3)c(=O)c2=O)CC1`: the activation was 0.05%.

In the case of `O=C(NCc1ccccc1)[C@@H]1CCCN1C(=O)[C@@H](NS(=O)(=O)c1ccc(F)cc1F)C1CCCCC1`, the activation is -0.54%.

On to `Cc1cccnc1CCNC(=O)C1CCC(=O)N(Cc2cccc(F)c2)C1` (stereo not given), for which the activation is 0.59%.

With `CCOC(=O)C1CSCCS(=O)(=O)N1Cc1ccc(Cl)cc1` (stereo not given), the activation is 1.13%.

`CC(=O)c1cccc(NC(=O)N2CCCC2C(=O)NCCc2ccccc2)c1` (stereo not given): the activation is 4.48%.

As for `COC(=O)Cc1nnn2c1[C@H](C)[C@H](c1ccccc1[N+](=O)[O-])OCC2`, the activation is 1.43%.

On to `C[C@@H]1ON(C)[C@H]2C[C@H]3c4cc(N5CCOCC5)ccc4CCN3C[C@@H]12`, for which the activation is 2%.

Consider `COc1ccc(-c2cc(C(F)(F)F)nc(SCCC(=O)NCc3ccco3)n2)cc1`, for which the activation was 0.17%.

Consider `CC(C)N(Cc1nnc(-c2ccccc2Br)o1)C(=O)c1cc(Cl)nc2ccccc12`, for which the activation was 4.53%.

As for `Cc1ccc(Cl)cc1N1CCN(C(=O)c2cccc3c(=O)c(C)c(-c4ccccc4)oc23)CC1`, the activation was 78% (active).

Consider `Cc1ccc(NS(=O)(=O)c2ccc3c(c2)oc(=O)n3C)c(C)c1`, for which the activation was 3.17%.

As for `CCOc1ccc(NC(=O)N2CC=C(n3c(=O)[nH]c4ccccc43)CC2)cc1`, the activation is 15.9%.

For `C#CCOc1ccc(/C=C2/C(=O)ON=C2C)cc1OCC`, the activation is 26.1%.

As for `CCCOC(=O)c1ccc(N2C(=O)c3ccccc3C2=O)cc1`, the activation is -1.04%.

In the case of `CC(C)[C@H](NC(=O)N1CCn2c1nc1ccccc12)C(=O)NCCc1ccccc1`, the activation is 38.9% (active).

For the compound `Cc1cc(C(=O)NNC(=S)Nc2ccccc2C)cs1`, the activation is 7.69%.

Consider `CC1CN(S(=O)(=O)c2cccc(C(F)(F)F)c2)CN1C(=O)N1CCOCC1` (stereo not given), for which the activation is -1.03%.
